Sampled rows, rich in hits. Any-hit rate of the full collection: about 3.1%.
OX1R antag-1 = OX1R (HCRTR1) antagonists, primary screen, fluorescence, CHO/OX1R cells, Fluo-8 calcium, orexin A. Orexin/Hypocretin receptor type 1 (Homo sapiens), O43613. Fluo-8 calcium fluorescence. inhibition, % at 5 µM. 330,000 tested, 0.43% active. AID 434989, 2010;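 active means inhibition above its plate's threshold, mean inhibition of all tested compounds on the plate plus 3 SD, cut at about 37% in these data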;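 further: 0% = orexin A challenge wells and 100% = SB-334867-A antagonist wells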
Target sequence (O43613 whole entry, looked up): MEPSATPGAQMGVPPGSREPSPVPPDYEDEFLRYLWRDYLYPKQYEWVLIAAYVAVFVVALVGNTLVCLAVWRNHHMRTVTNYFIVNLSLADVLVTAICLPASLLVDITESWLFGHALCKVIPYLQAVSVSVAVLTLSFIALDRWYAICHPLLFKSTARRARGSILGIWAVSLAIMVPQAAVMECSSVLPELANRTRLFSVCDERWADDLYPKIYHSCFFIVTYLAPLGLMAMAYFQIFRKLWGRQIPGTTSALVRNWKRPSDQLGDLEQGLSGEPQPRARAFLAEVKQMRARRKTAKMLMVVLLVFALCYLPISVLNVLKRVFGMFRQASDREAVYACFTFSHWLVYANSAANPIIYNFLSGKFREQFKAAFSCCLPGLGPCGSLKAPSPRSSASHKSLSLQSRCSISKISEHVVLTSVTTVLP
OX1R antag-2 = antagonists of human orexin 1 receptor (OX1R) | inhibition, % at 6.6 µM | 330,000 tested, 1.8% active | AID 485270, 2010 | OX1R-expressing cells, FRET antagonist read-out; in the data active means inhibition mostly above about 38%, no sharp cut-off; inactive means mostly below about 40%;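 further: 0% = agonist challenge alone and 100% = reference antagonist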
GalR3 antagonist = GalR3 antagonists in HEK293 cells, primary screen, cell-based, fluorescence readout | Galanin receptor type 3 (Homo sapiens), O60755 | HEK293 GalR3-CNG cAMP membrane potential fluorescence; galR3 body fused to GalR1 C-terminus | inhibition, % at 3 µM | 360,000 tested, 0.44% active | AID 651719, 2012;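 active means inhibition above the screen-wide average plus 3 SD, cut at about 13% in these data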;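 further: forskolin and galanin both at EC90 stimulate the cells; cAMP rise reported by CNG channel membrane potential dye signal; 0% = forskolin plus galanin with DMSO and 100% = forskolin alone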
CHO parental Ca = ATP-evoked calcium signal inhibitors, parental CHO, primary screen, counter-screen for OX1R antagonist project, cell-based, fluorescence, Fluo-8 calcium dye; AID 463079, 2010; parental CHO-K1, ATP-induced calcium, Fluo-8 fluorescence; 330,000 tested, 0.63% active; inhibition, % at 5.6 µM;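 active means inhibition above that plate's mean sample inhibition plus 3 SD, cut at about 26% in these data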;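 further: 0% = ATP-challenged DMSO wells and 100% = DMSO wells without ATP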
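Measured by: calcium-sensitive Fluo-8 fluorescence / Test system: CHO parental line / Controls: ATP-challenged DMSO wells low, unchallenged DMSO wells high / Measure: % inhibition / Compound: single nominal dose of 5.6 µM per compound / Replicates: single well per compound, no replicates / Reagent: ATP as calcium-mobilizing challenge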
GPR7 antag = GPR7 receptor antagonists, primary screen, cell-based, fluorescence, single concentration | AID 1861, 2009 | 290,000 tested, 1.1% active | GPR7-expressing cells, fluorescence antagonist assay | inhibition, % at 4.4 µM | Neuropeptides B/W receptor type 1 (Homo sapiens), P48145; in the data active means inhibition above about 16%, passing the limit was not always enough;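 further: cells stimulated with the agonist NPW; 0% = agonist with vehicle and 100% = vehicle without agonist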
* marks the source's active call; other numbers are inactive results; nt = no result shown.

SMILES | OX1R antag-1 | OX1R antag-2 | GalR3 antagonist | CHO parental Ca | GPR7 antag
Cc1c(Br)ccc(NC(=O)Cn2nc(-c3cccs3)ccc2=O)c1C | 0 | 55* | -6 | -22 | 13
c1ccc2c(CCNc3ncnc4nc[nH]c34)cccc2c1 | 28 | 22 | -7 | 34* | 8
CC1C/C(=C/c2ccncc2)C(=O)/C(=C/c2ccncc2)C1 (stereo not given) | -6 | 33 | -9 | 13 | 24*
COc1cc(/C=N/NC(=O)CCn2nnc3ccccc32)ccc1O | 22 | 14 | -5 | -9 | -1
CCn1c2ccc(Cl)cc2c2nc3ccccc3nc21 | 7 | 69* | -3 | -16 | 1
CCOC(=O)c1cc2c(C)n(-c3ccc(C)cc3)c(C)c2ccc1=O | -13 | 41* | -7 | -8 | -10
COc1ccc(-c2cc(C(=O)Nc3cccc(S(=O)(=O)NCc4ccco4)c3)c3ccccc3n2)cc1OC | -1 | 26 | -4 | 0 | 14
CNc1nnc(SCC(=O)c2c(N)n(C3CC3)c(=O)[nH]c2=O)s1 | nt | nt | -4 | nt | nt
CCCCc1c(-c2ccccc2OC)ncn1Cc1ccccc1F | nt | nt | -5 | nt | nt
CC1CN(Cc2ccco2)C(=S)NC1=O (stereo not given) | nt | nt | -6 | nt | nt
CCOc1ccc(/C=C(\C)C(=O)c2c(C)cc(C)[nH]c2=O)cc1 | -20 | 14 | 5 | -20 | -12
COc1ccc(CCNC(=O)CSc2ccc(-c3cccs3)nn2)cc1 | 0 | 41* | -1 | -12 | -2
CCC(=O)Nc1ccc2nc3c(=O)[nH]c(=S)[nH]c3nc2c1 | -8 | 65* | -9 | -1 | -5
C=CCCCN(Cc1ccccc1)S(=O)(=O)c1ccccc1Br | 27 | 21 | -7 | 44* | nt
O=C1[C@@H]2Cc3c([nH]c4ccccc34)C(c3cccc([N+](=O)[O-])c3)N2C(=O)CN1CCCO (stereo not given in full) | -11 | 11 | -12 | -7 | 4
Nc1c(Cl)ncnc1N/N=C/c1cccc(O)c1 | -15 | 72* | 8 | -10 | -12
Cc1ccc(-c2noc(CN(C(=O)C(c3ccccc3)c3ccccc3)C(C)C)n2)cc1 | 14 | 24 | -7 | 52* | -8
Cc1cc(SCc2cccc([N+](=O)[O-])c2)nc(=O)[nH]1 | -7 | 21 | 0 | 22 | 5
C[C@H]1CN([C@@H](C)CO)C(=O)CCCn2nncc2CO[C@@H]1CN(C)C(=O)NC1CCCCC1 | nt | nt | -5 | nt | nt
Cc1nnc(SCC(=O)c2ccc(Cl)cc2)n(N)c1=O | 7 | 50* | -7 | 10 | -4
C=CCCN([C@H](CO)Cc1ccccc1)S(=O)(=O)c1ccccc1Br | 23 | 46* | -7 | -19 | nt
O=[N+]([O-])c1ccc(Sc2nccn2Cc2ccccc2)c([N+](=O)[O-])c1 | -33 | 38* | -1 | -15 | -7
CCCc1cc(=O)oc2cc(OC(C)C(=O)NCc3ccccn3)c(Cl)cc12 (stereo not given) | -42 | 19 | 1 | -33 | -4
Cc1ccc(S(=O)(=O)Nc2ccc(C(=O)N3CCCC3)cc2)c(C)c1NS(C)(=O)=O | -5 | 16 | -8 | -5 | 6
O=C(CCN1C(=O)c2ccccc2C1=O)OCN1C(=O)c2ccccc2C1=O | -20 | 14 | 3 | 8 | -9
CC(=O)Nc1cccc(NC(=O)CSc2nnc3ccc(-c4ccncc4)nn23)c1 | -12 | 67* | -1 | 1 | nt
CCOC(=O)C1CCN(C(=O)c2c(C)oc3c2C(=O)c2ccccc2C3=O)CC1 | -33 | 70* | 3 | -18 | -14
O=C(NCc1cccnc1)/C(=C/c1ccc(-c2ccc(Cl)cc2)o1)S(=O)(=O)c1ccccc1 | -16 | 31 | -5 | -4 | 27*
CN(C)[C@@H](CO)c1nnc([C@H](Cc2ccc(O)cc2)NC(=O)C2CCNCC2)o1 | 9 | 19 | -5 | -11 | -7

Source: PubChem BioAssay
